According to PubChem BioAssay:
Active and inactive are the calls of the source.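 How the source made its calls: active means current rise at least 3 SD above the untreated control mean in each of two repeat wells; inactive means the rest.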

The molecules below were run against Potassium voltage-gated channel subfamily KQT member 1 (Homo sapiens) (UniProt P51787) (assay: KCNQ1 channel current potentiators, confirmation, orthogonal assay for KCNQ1 potentiator project, IonWorks patch clamp, KCNQ1-CHO cells (AID 493184;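 on Current potentiation: percent change of the same well's current before compound addition so 0% = no change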)). Settings: automated patch clamp current, at 10 µM; hits give high values.
Chain of Potassium voltage-gated channel subfamily KQT member 1 (Homo sapiens) (P51787 whole entry, looked up): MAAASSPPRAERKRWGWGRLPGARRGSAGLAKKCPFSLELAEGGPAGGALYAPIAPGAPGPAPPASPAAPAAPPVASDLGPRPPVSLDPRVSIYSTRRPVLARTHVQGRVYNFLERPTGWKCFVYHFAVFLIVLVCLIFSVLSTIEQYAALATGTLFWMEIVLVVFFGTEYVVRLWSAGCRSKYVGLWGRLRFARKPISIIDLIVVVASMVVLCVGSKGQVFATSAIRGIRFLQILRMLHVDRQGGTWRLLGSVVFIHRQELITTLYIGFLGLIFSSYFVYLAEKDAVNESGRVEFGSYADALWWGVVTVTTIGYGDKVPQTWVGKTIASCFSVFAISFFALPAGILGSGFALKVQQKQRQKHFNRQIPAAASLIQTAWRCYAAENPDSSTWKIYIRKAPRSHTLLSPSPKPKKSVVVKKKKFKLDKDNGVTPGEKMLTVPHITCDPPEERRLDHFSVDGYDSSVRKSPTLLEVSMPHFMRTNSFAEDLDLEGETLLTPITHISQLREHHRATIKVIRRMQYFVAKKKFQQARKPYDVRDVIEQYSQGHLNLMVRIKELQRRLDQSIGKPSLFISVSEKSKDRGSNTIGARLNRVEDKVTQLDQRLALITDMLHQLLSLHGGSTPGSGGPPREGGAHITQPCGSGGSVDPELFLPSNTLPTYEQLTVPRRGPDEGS
Procedure, shortened: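 Assay system – CHO cells carrying KCNQ1 · Medium – pH 7.4 external bath · Probe or stimulus – depolarizing pulse to +40 mV from -90 mV · Compound dosing – one dose, 10 µM final · Measured by – automated perforated-patch electrophysiology · Measure – % potentiation of steady-state current relative to pre-compound · Repeats – two replicates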

outcome, inactive:
COc1cccc(OC)c1C(=O)Nc1ccc(C(=O)NCc2ccccc2)cc1, CCC1CCCCN1C(=S)NC(=O)c1cccs1 (stereo not given), CCOC(=O)C1CCN(C(=O)c2c(C)oc3c2C(=O)c2ccccc2C3=O)CC1, CCn1c(SC(C)C(=O)O)nc2sc3c(c2c1=O)CCC3 (stereo not given), O=C(NC(=S)N1CCCCCC1)c1ccccc1, CCCc1ccc2oc(C(=O)N(C)CCn3ccnc3C)c(C)c2c1, CC(=O)c1c(N2CCCC2)[nH]c(-c2ccccc2)nc1=S, COc1cccc(C(=O)Nc2nc(-c3ccccc3)c(-c3ccccc3)o2)c1, CC(OC(=O)CCCNC(=O)c1ccc(Cl)cc1)C(=O)N(C)Cc1ccccc1 (stereo not given), CCC1CCc2c(sc(NC(=O)C3CC=CCC3C(=O)O)c2C#N)C1 (stereo not given), O=C(CNCC1CCCCC1)Nc1ccc(OC(F)(F)F)cc1, CCOC(=O)Cc1csc(NC(=S)NC(=O)c2ccccc2C)n1, Cc1ccc(N=Nc2ccc(O)c3ncccc23)cc1C, O=c1[nH]c(=S)[nH]c2sc3c(c12)CCCCCC3, CC(C)n1c(=S)[nH]c2scc(-c3cccs3)c2c1=O, O=C(NC(=S)NCCc1ccccc1)c1cccc(Cl)c1, CCOC(=O)c1ccc(N2C(=O)c3n[nH]c(C)c3C2c2ccccn2)cc1 (stereo not given), CC(=O)Oc1c(-c2ccco2)oc2ccccc2c1=O, Cc1ccc(C)c(NC(=S)NC(=O)c2cncc(Br)c2)c1, O=C(NC(=S)NCCC1=CCCCC1)c1ccco1, COc1cccc(-c2cn(-c3cccc(C(F)(F)F)c3)c(=S)[nH]2)c1, COc1ccc(C(=O)NNC(=O)C(=O)Nc2ccc(C)cc2)cc1, O=C(N/N=C/c1ccccn1)c1sc2ccccc2c1Cl, O=Cc1ccccc1OCCCOc1cccc2cccnc12, Cc1ccc(C(=O)NNC(=O)CCCCC(=O)NNC(=O)c2ccc(C)cc2)cc1, COc1ccc(OC)c(S(=O)(=O)CC(O)CS(=O)(=O)c2ccccc2)c1 (stereo not given), CN1C=CC=C/C1=C1\SC(=S)N(Cc2ccccc2)C1=O, CC(=O)NC(NC(C)=O)c1ccc(N(C)C)cc1, COCCCn1c(=S)[nH]c2sc3c(c2c1=O)CCCS3, C1=Nc2ccccc2CN1c1ccccc1, CCN(c1ccc(NS(=O)(=O)c2cc(Cl)ccc2Cl)cc1)C(C)C, S=c1nc(C2CCCCC2)n(-c2ccccc2)[nH]1, O=C(Nc1ccc(Cl)cn1)c1cccc(S(=O)(=O)N2CCOCC2)c1, NC(=O)COC(=O)c1ccccc1Nc1ccc(SC(F)F)cc1, COC(=O)c1c(N2C(=O)CC(Sc3ncccc3C(=O)O)C2=O)sc(C)c1C (stereo not given), CN(C)c1oc(-c2ccc(OCc3ccc(Cl)cc3)cc2)nc1C#N, CCN(CC)c1ccc(/C=N/Nc2nc3ccccc3[nH]2)c(O)c1, CCN(C(=O)COC(=O)C(Cc1ccccc1)N1C(=O)c2ccccc2C1=O)C1CCS(=O)(=O)C1 (stereo not given), CCOC(=O)c1cccc(NC(=O)CCc2ccccc2)c1

Current potentiation, active:
O=c1c(Cl)c(Cl)cnn1Cc1nnc(-c2ccccc2Br)o1 14.7%
